Screening results from PubChem.
CASP6 VEID inh: inhibitors of human caspase-6; P55212; purified caspase-6, Z-VEID-R110 cleavage fluorescence; inhibition, % at 12.5 µM; actives 0.53% (n = 350,000);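 active = mean inhibition across replicates at least about 35%, with every replicate also reaching that limit, limit read from the data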
DNMT1 inh: blocks human DNA methyltransferase DNMT1; DNMT1 molecular beacon, Hinp1I cleavage, fluorescence; inhibition (reported as % activation of signal), % at 10 µM; actives 0.83% (n = 360,000); in the data active = inhibition above about 50%
LMPTP inh: LMPTP (human) inhibition; P24666; recombinant LMPTP-A, OMFP fluorogenic substrate, fluorescence intensity; inhibition, % at 20 µM; actives 0.22% (n = 360,000); AID 651560;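 active = compounds that cut the enzyme signal by at least half of the control window in the single-dose screen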
Target sequence (P24666 whole entry, looked up): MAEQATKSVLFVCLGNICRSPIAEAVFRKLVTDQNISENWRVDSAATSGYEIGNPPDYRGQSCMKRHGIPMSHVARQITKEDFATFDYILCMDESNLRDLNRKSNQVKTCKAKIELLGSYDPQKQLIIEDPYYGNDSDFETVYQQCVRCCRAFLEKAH
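Material: LMPTP-A; amount: 0.625 nM enzyme; doses: single 20 µM dose; times: reaction 50 min, room temperature, dark; technique: fluorescence intensity of OMFP turnover product; benchmarks: no-enzyme and uninhibited controls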
SUMO1-SIM PPI: SUMO1-SIM interaction modulation | P63165 | actives 0.33% (n = 360,000) | SUMO1 binding to a labelled peptide, TR-FRET, 1 h | inhibition, % at 20 µM; in the data active = inhibition above about 37%
Scp1 inh: blocks human Scp-1 phosphatase activity | Recombinant Scp1, phosphopeptide, malachite green phosphate absorbance | inhibition, % at 20 µM | actives 0.88% (n = 340,000) | AID 493091;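 active = inhibition above about 50% at 20 µM, limit read from the data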
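Assay system: SCP-1 catalytic fragment, aa 76-261 | Buffer or medium: Tris acetate buffer pH 5.5 with MgCl2 and Tween-20 | Compound: One concentration, 20 µM, with 1.0% DMSO | Also added: Phospho 17-mer peptide substrate | Signal: Absorbance at 630 nm | Incubation: 45 min enzyme reaction at room temperature | Measure: % inhibition of SCP-1 phosphate liberation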
STEP inh: blocks human striatal-enriched tyrosine phosphatase; actives 0.25% (n = 360,000); recombinant STEP, OMFP fluorogenic substrate, fluorescence; AID 588621; inhibition, % at 20 µM;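 active = inhibition at 20 µM, scaled per plate between control wells, above about 37%, limit read from the data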
Target sequence (P54829 whole entry, looked up): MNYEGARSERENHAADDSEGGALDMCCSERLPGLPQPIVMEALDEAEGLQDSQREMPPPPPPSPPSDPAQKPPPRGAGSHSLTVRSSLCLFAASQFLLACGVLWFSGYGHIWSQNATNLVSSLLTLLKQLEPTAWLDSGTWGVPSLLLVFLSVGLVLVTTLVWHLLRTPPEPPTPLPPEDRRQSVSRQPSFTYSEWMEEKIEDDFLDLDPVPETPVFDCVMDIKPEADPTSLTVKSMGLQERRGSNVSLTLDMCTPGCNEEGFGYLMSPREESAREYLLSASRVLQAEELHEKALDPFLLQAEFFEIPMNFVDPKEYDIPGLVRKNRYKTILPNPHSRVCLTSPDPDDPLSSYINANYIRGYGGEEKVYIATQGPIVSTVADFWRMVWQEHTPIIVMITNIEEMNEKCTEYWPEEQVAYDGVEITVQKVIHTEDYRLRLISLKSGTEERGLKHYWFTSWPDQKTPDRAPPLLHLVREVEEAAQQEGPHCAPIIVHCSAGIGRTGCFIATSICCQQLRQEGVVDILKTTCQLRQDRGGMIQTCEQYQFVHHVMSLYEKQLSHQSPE
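System: STEP phosphatase, cell-free reaction; Buffer or medium: Bis-Tris pH 6.0 buffer with DTT, detergent; Incubation: 20 min at room temperature, dark; Measured by: fluorescence, 480/540 nm.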
Scp-1 conf: Scp-1 (human) inhibition, single-dose confirmed. shares compounds with Scp1 inh. recombinant SCP-1 catalytic domain, phosphate release, malachite green absorbance. inhibition, % at 20 µM. actives 61% (n = 2,500). AID 540281
Scp-1 MG ctr: colorimetric interference in Scp-1 counter-screen | shares compounds with Scp1 inh | Colorimetric interference counterscreen, malachite green absorbance 630 nm | apparent inhibition (interference), % at 20 µM | 2,500 tested, under 10 active | AID 540313;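 also: compounds added after enzyme reaction finished so only phosphate colour detection is probed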
Scp1 DSF: validation of human Scp-1 inhibitors by thermal shift binding; actives 25% (n = 1,500); Recombinant SCP1, Sypro Orange thermal shift Tm; shares compounds with Scp1 inh; thermal shift relative to vanadate control, % at 40 µM;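 active = substances whose mean melting-temperature shift, as a percentage of the reference inhibitor's shift, reaches about 5.3%, limit read from the data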
DNMT1 interf DR: beacon fluorescence artifact, dose response counter-screen; molecular beacon fluorescence, spectral interference counter-screen; AID 602382; shares compounds with DNMT1 inh; IC50, µM; 200 tested, under 10 active; call rule not given here
DNMT1 inh conf: DNMT1 inhibition confirmation, single concentration; shares compounds with DNMT1 inh; DNMT1 molecular beacon HinP1I cleavage, fluorescence; inhibition, % at 10 µM; actives 8% (n = 2,300); AID 602385;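 active = average inhibition of at least 30% in the single-concentration confirmation test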
DNMT1 interf: beacon fluorescence artifact counter-screen | shares compounds with DNMT1 inh | actives 1% (n = 2,300) | activation (fluorescence interference), % at 10 µM | DNMT1 molecular beacon spectral interference counterscreen, fluorescence 485/520 | AID 602387;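 active = activation of at least 30% at 10 µM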;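 also: DNMT1 catalytic domain with a HinP1I cleavage step and a FAM/dabcyl DNA beacon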
Each line names hits and unclear results; the compound was inactive in the other large screens (follow-up assays come after a bar, where shown). Hits are enriched below; roughly 1.7% of the tested compounds scored in any of these assays.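 The calls were made as follows, unless noted: active = inhibition of at least 30% at 20 µM; inactive = the rest.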

O=C(CSc1ccsc1[N+](=O)[O-])Nc1cccc(F)c1	CASP6 VEID inh 41, DNMT1 inh 96, Scp1 inh 75 | Scp-1 conf 59 | Scp-1 MG ctr inactive | Scp1 DSF 9.1 | DNMT1 inh conf inactive | DNMT1 interf inactive
CN(C1CCCC1)C1CCN(C(=O)CNC(=O)/C=C/c2cccc(C(F)(F)F)c2)CC1	none
O=C1NN(c2ccc(Cl)cc2)C(=O)/C1=C\c1ccc(-c2cccc(C(=O)O)c2)o1	CASP6 VEID inh 73, DNMT1 inh 95, LMPTP inh 82, SUMO1-SIM PPI 40, Scp1 inh 94, STEP inh 97 | DNMT1 interf DR inactive | DNMT1 inh conf 34 | DNMT1 interf inactive
N#Cc1ccccc1S(=O)(=O)N1CCN(C(=O)c2cc3c(s2)CCC3)CC1	DNMT1 inh 56, Scp1 inh 98 | Scp-1 conf 70 | Scp-1 MG ctr inactive | Scp1 DSF inactive | DNMT1 inh conf inactive | DNMT1 interf inactive
COc1cc(/C=C2/C(=O)NN(c3ccc(Cl)cc3)C2=O)cc(OC)c1O	none
NNc1nc(C(F)(F)F)nc2ccccc12	none
CCCCN(C(=O)c1ccccc1OCc1ccc(F)cc1)c1c(N)n(CCC)c(=O)[nH]c1=O	none
C=C(C)C(=O)Nc1cccc(C2=NOC3(C2)C[C@@H](C(N)=O)N(C(=O)c2cc([N+](=O)[O-])cc([N+](=O)[O-])c2)C3)c1 (stereo not given in full)	DNMT1 inh 87, SUMO1-SIM PPI 46, Scp1 inh 61 (no result: CASP6 VEID inh) | Scp-1 conf 49 | Scp-1 MG ctr inactive | Scp1 DSF inactive | DNMT1 inh conf inactive | DNMT1 interf inactive
C=CCSC1=N/C(=C\c2cc(OC)c3c(c2)OCO3)C(=O)S1	DNMT1 inh 74 (no result: CASP6 VEID inh) | DNMT1 inh conf inactive | DNMT1 interf inactive
C=CCOc1ccc(C=NNc2ccc(S(=O)(=O)Nc3ccccc3C(=O)O)cc2[N+](=O)[O-])cc1OC	DNMT1 inh 90, LMPTP inh 100, SUMO1-SIM PPI 69, Scp1 inh 71, STEP inh 100 | Scp-1 conf 82 | Scp-1 MG ctr inactive | Scp1 DSF 15 | DNMT1 interf DR inactive | DNMT1 inh conf 110 | DNMT1 interf inactive
Cc1ccc(S(=O)(=O)N(CC(=O)NCc2ccccc2)C(=O)N2CCN(C)CC2)cc1	none
CC1CCCC(NC(=O)COC(=O)c2cccc(S(=O)(=O)N3CCCCC3)c2)C1C (stereo not given)	none
N=C1/C(=C/c2ccco2)C(=O)N=C2SC(CC(=O)N3CCCC3)=NN12	CASP6 VEID inh 51, DNMT1 inh 64, Scp1 inh 73 | Scp-1 conf 63 | Scp-1 MG ctr inactive | Scp1 DSF inactive | DNMT1 inh conf inactive | DNMT1 interf inactive
COc1ccccc1C(=O)n1nc(-c2cccnc2)nc1NCc1ccccc1	none
O=c1cc(CSc2nnc(-c3cccs3)n2Cc2ccccc2)nc2sc3ccccc3n12	DNMT1 inh 96, Scp1 inh 75 (no result: CASP6 VEID inh) | Scp-1 conf 68 | Scp-1 MG ctr inactive | Scp1 DSF inactive | DNMT1 inh conf inactive | DNMT1 interf inactive
O=C(OCc1cc(=O)n2c(n1)sc1ccccc12)c1ccc2c(=O)n3c(nc2c1)CCC3	DNMT1 inh 102, Scp1 inh 72 (no result: CASP6 VEID inh) | Scp-1 conf 53 | Scp-1 MG ctr inactive | Scp1 DSF inactive | DNMT1 inh conf inactive | DNMT1 interf inactive
Cc1ccc(Cl)c(OCCCCN2CCC(C)CC2)c1	none
CSc1nc(SCC(=O)NC(c2ccccc2)c2ccccc2)c2c3c(sc2n1)CN(C)CC3	DNMT1 inh 63 (no result: CASP6 VEID inh) | DNMT1 inh conf inactive | DNMT1 interf inactive
CCOC(=O)c1cnn(Cc2ccccc2)c1N	none
Cc1cccc(C(=O)Nc2ccc(C(=O)N/N=C/c3ccco3)cc2)c1	DNMT1 inh 72, Scp1 inh 77 | Scp-1 conf 56 | Scp-1 MG ctr inactive | Scp1 DSF inactive | DNMT1 inh conf inactive | DNMT1 interf inactive
N=C1/C(=C/c2ccc(Br)o2)C(=O)N=C2SC(CC(=O)N3CCCC3)=NN12	DNMT1 inh 66, SUMO1-SIM PPI 57, Scp1 inh 88 | Scp-1 conf 58 | Scp-1 MG ctr inactive | Scp1 DSF 8.1 | DNMT1 inh conf inactive | DNMT1 interf inactive
Nc1nnn(CC(=O)N/N=C/c2ccco2)n1	none
CC1Cc2ccccc2N1C(=O)COC(=O)c1ccco1 (stereo not given)	none (no result: Scp1 inh)
Cn1c(NC(=O)CCC2CCCCC2)cc(=O)n(C)c1=O	none | Scp-1 conf inactive | Scp-1 MG ctr inactive
COc1ccc(-n2ccnc(SCC(=O)NC3CCCC3)c2=O)cc1OC	none
Cc1cccc(NC(=O)CNC(=O)CCc2nc3sc4c(c3c(=O)[nH]2)CCCC4)c1C	CASP6 VEID inh 41, DNMT1 inh 84, Scp1 inh 73 | Scp-1 conf 75 | Scp-1 MG ctr inactive | Scp1 DSF 13 | DNMT1 inh conf inactive | DNMT1 interf inactive
COc1ccc(C#Cc2cnc3c(c2)C(=O)N([C@H](C)CO)C[C@H](C)[C@H](CN(C)C(=O)Nc2c(C)noc2C)O3)cc1OC	none (no result: DNMT1 inh, LMPTP inh, SUMO1-SIM PPI, Scp1 inh, STEP inh)
NC(=O)c1ccc(NC(=O)COC(=O)c2cc3c(s2)CCC3)cc1	DNMT1 inh 80, Scp1 inh 85 | Scp-1 conf 62 | Scp-1 MG ctr inactive | Scp1 DSF inactive | DNMT1 inh conf inactive | DNMT1 interf inactive
CCc1ccc(Nc2nnc(SCC(=O)NC(=O)CN3CCCC3=O)s2)cc1	DNMT1 inh 64, Scp1 inh 65 | Scp-1 conf 48 | Scp-1 MG ctr inactive | Scp1 DSF inactive | DNMT1 inh conf inactive | DNMT1 interf inactive
O=C(O)c1ccc(COc2c(F)c(F)c(F)c(F)c2F)o1	DNMT1 inh 56, Scp1 inh 57 (no result: CASP6 VEID inh) | Scp-1 conf 48 | Scp-1 MG ctr inactive | Scp1 DSF inactive | DNMT1 inh conf inactive | DNMT1 interf inactive
Cc1ccc(NC(=O)CN2C(=O)N/C(=C/c3ccco3)C2=O)cc1	DNMT1 inh 85, Scp1 inh 76 (no result: CASP6 VEID inh) | Scp-1 conf inactive | Scp-1 MG ctr inactive | DNMT1 inh conf inactive | DNMT1 interf inactive
